Test system: MS2 coat protein
Assay: apparent Kd, MS2 coat protein; higher = weaker binding; RNA-MaP array; FMN 200 µM where present
Procedure, shortened: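 The titrant was SNAP-549-labelled MS2 coat protein, run from 0.7 or 1.5 nM in doubling steps to 3 µM. It was applied to designs transcribed by stalled E. coli RNA polymerase on Illumina sequencing-chip clusters, without ligand first and then with constant ligand, in 100 mM Tris-HCl pH 7.5, 80 mM KCl, 4 mM MgCl2, BSA, DTT, yeast tRNA and Tween-20. The apparent Kd is the median of filtered per-cluster binding-curve fits, with green signal normalised to red-channel RNA signal and control-cluster median Fmax.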

[1] = designed as: ON switch for flavin mononucleotide, no ligand
[2] = ligand present: flavin mononucleotide, designed as: ON switch for flavin mononucleotide
[3] = designed as: OFF switch for flavin mononucleotide, no ligand
[4] = ligand present: flavin mononucleotide, designed as: OFF switch for flavin mononucleotide

Sequence	apparent Kd [1] [nM]	apparent Kd [2] [nM]	apparent Kd [3] [nM]	apparent Kd [4] [nM]
GGGCCACAUGAGGAUCACCCAUGUAAACCCGUGCUCAGGGCACAGGAUAUGGGCCUGGAUGAGGCCCAGAAGGGUGGUCUGGCC	40.1	16.3		
AAAAAACAUGAGGAUCACCCAUGUCGAAAGACAUGAGGAUAUGUGUGGAAACCAUACUAUACAGAAGGCAUAAAAA	37.8	371		
CCUGUGUGAGGAUAUCUACGCCAUGUCUUUGACAUGGCGCAAGAGAAGGCACAUGAGGAUCACCCAUGUACUUC			22.6	135
AUAUGAGAAGCAGGAUAUGUGAAAAAAAAACAUACAGAAGGGUUUAUGGGACAACAUGAGGAUCACCCAUGUUCUCUGUGAUGA	65.2	71		
CACGUCCUCACAGGAUAUGCUGGACUUUGUCCAGCAGAAGGGUGACAUGAGGAUCACCCAUGUAAAAGGACGUGUAUAUUUAAU	515	41.5		
ACAUGAGGAUGAGGAUAUUCAUACAUGAGGAUAGAAGAAGGCAUACAUGAGGAUCACCCAUGUAUACACAUGAGGAUCACCCAU			82.5	85.3
GUGGCGGCCACAGGAUAUACCCGCGGUAGCCUGGUAGAAGGGUGGUCUCUCAGUCACAACAUGAGGAUCACCCAUGUAGAAAUC	25.8	35.5		
GUCAGCUCGUGAGGAUAUACAACACUGCUUCGGCAGUUUAUUAAGAUCACAUGAGGAUCACCCAUGUAGAAGGCACGAGCUGAU			14.4	264
GCCAACUAAUGAGGAUAUGGCACCUUAUUGGUGCCAGAAGGCAUGUCAAUUGACAUGAGGAUCACCCAUGUAUUAUAGUUGGCG	878	109		
GCACUGGAUGUAGGAUAUCAGGACGAUAAGUCCUGAGAAGGACAUGAGGAUCACCCAUGUAAAACUUCACCAGUGCAUAAUAUA			13.3	15.9
UCGGAGUAAGUGAGGAUAUGUGCGCCUUUAAGCGUACAGAAGGCACAUGAGGAUCACCCAUGUGAGGCCUGCCA			18.9	39
AAAUAGUUACAGAAGGGCAUUUAUAAUUAUCAUUACUCUUACUAUGUUUGCAGGAUAUGUUUAACAUGAGGAUCACCCAUGUAC	20.4	14.1		
GAGUGGUGGAGAGGAUAUACAUUGUUAUUCACUGUAGAAGGUUCUAACAUGAGGAUCACCCAUGUAGGACUAUUCCUGAGUUUU	12.4	9.82		
GUUCUUCCUGUGAGGAUAUCCAUGUGUCGGUUUAUGGAGAAGGUACAUGAGGAUCACCCAUGUCACCCGCGUUA			14	18.8
GUAGCUAUCGGAGGAUAUUCAUACCGGAAACGGACAUGAGGAUCACCCAUGUGGCGAAAGCCUUUGGAGAAGGCCGAUAGCUAC	3.56	3.33		
CUUUUGUGAGGAUAUCAGUAGUAAAUAAUUAAAAUUACUACUGAGAAGGCACAUGAGGAUCACCCAUGUUCCUC			42.2	284
CCAGCAACAUGAGGAUCACCCAUGUAGGAUAUCGCUAUUGUAAUCAUGAAACAUGAUUACAAUAGCGAGAAGGACAUAUGCUAA			9.29	10.2
GGCCCACAAGGAUAUACAUGAGGAUCACCCAUGUAAAUCUCAGGUAGUAUGUGGGUGUGUAGAAGGUGUUAGCC			15.2	14.4
GAUAAUAUAGGAUAUACAUGAGGAUCACCCAUGUCCCGAUAUUAGGAGGACCUCCUCGGUAGAAGGAUAUGUGC			129	131
GGAUCAUGAGGAUAUCGAGGUUAGUACAUGAGGAUCACCCAUGUUAUCCAGGUCUCGUUUCGAGAAGGCAUGAUCC			21.5	29.9
AUCCUGCGAGGAUAUACAUAAUUUUUUUCAUUUUGUUUCGAACAUGAGGAUCACCCAUGUAGAAGGUGCUACAC			32.1	29
UUUUAACAUGAGGAUCACCCAUGUGAGGAUAUCGAAAUUUAUAUUAAUAUUUAUUUAACGAGAAGGCACAUUUU			96.4	88.4
GCUAUCGUUGUAGGAUAUGCUUGCCAAAGGCGAGCAGAAGGACAUGAGGAUCACCCAUGUCAGUGGUUGAAGAGAAGAGAUGGC			27	61.5
AACAGUACAGGAUAUACAUGAGGAUCACCCAUGUGAGAAUUUAGCAGCGUACCACACAGUAGAAGGGUAAUGGA			28.2	25.5
GCACUUUUAUUUGAACCGAUACGAACAUGAGGAUCACCCAUGUAGGAUAUGCUAAAAGUUGUGAUGCAGAAGGACAUUAAGUGC			7.73	9.21
UAACCGUGAGGAUAUACAUGAGGAUCACCCAUGUAGCAAGCUACGUAACCCACCAUAUGUAGAAGGCACUAGGU			73.1	47.6
GUAUAUAUGAGGUAGGAUAUCCAAAAUAAAACAUGAGGAUCACCCAUGUAAAUAAAUAAUAAAUGGGAGAAGGACCACAUAUAUAC	30.8	13.8		
UGUCGGAGCAGAGGAUAUGACAUGAGGAUCACCCAUGUAUGAACCAAUAGCUGGAAACAGCAAUGUAAGAAGGCUGCUCCGACA			5.98	6.79

Sequence	apparent Kd [1] [nM]	apparent Kd [2] [nM]	apparent Kd [3] [nM]	apparent Kd [4] [nM]
AACUGACAUGAGGAUCACCCAUGUCAGGAUAUGACUUCAAAAUAAAAAUAAAAUGAUGUCAGAAGGGACAUGGA			22.6	36.1
AGCGAGGUAGGAUAUACAUGAGGAUCACCCAUGUGCUUGCAUGGCGUGGAACAUCGUAGUAGAAGGGCCGCGCC			20.4	40.2
GGGUACAUCGGAGGAUAUCAUCUAAAUACAUGAGGAUCACCCAUGUCGAUGGAGACAUCGGAGAUUGAGAAGGCCGAUGUACCG	5.06	5.23		
AUACUCAUGUAAGGAUAUGCAGCCGUUUCGGCUGCAGAAGGUACUAUAAUACAUGAGGAUCACCCAUGUCUUUUUAAUUUAGAC	153	39.9		
UGAGUAGCGAAACAACGCACAUGAGGAUCACCCAUGUCUACACAGGAUAUGCGACGCUCCAGUUAGCAGAAGGGUGAACUCAAA	36.4	89.7		
GACAUACAUGAGGAUCACCCAUGUUCAGACGGGCAAGGAUAUGUGUGGAAACCAUACUAUACAGAAGGUGUCUGUC	26.5	17.6		
GCUGCAUAGGCAGGAUAUGCAAUAAUUUAAAUAAAAUAUAAUAAAUUAACAUGAGGAUCACCCAUGUAGAAGGGCCUGUGCAGU			19.8	19.2
UUUCGGCAUGUAGGAUAUGGAUCCGAUUAGGAUUUAGAAGGACAUGAGGAUCACCCAUGUGCAUUUAAUUGGUCAUUACCGUUU			58.5	95.2
UGAUCGAAAGAUCAUAGAUUCUGCUAGGAUAUGCAGAAGUUUCAAUUUACAUGAGGAUCACCCAUGUAGAAGGAGUAGAGUCUA			5.48	5.98
GCACGGUAUGUAGGAUAUGCAUAGCAUUGCUAUGCAGAAGGACAUGAGGAUCACCCAUGUAUGUAUUCCAUACAAUUCCCGUGC			5.41	5.82
GUAGAGUAGUGAGGAUAUACGAGAUCGAUAGAUCGGCGAUCCAAUAAUACAUGAGGAUCACCCAUGUAGAAGGCACUUCUCUAC			7.79	116
CGGUGGUCAGGAUAUACGAACAUGUCGCCAGAUGUCAUGGUACAUGAGGAUCACCCAUGUAGAAGGGAGUAGGU			181	171
AACCCUACUGAGGAUAUGAAACGGCUAGACGCAUCAGAAGGCAGUACAUGAGGAUCACCCAUGUACCUCCGGGC			13.3	20.9
AAAUCCGCUGAGGAUAUCAUGACUGAGAGGUCAUGAGAAGGCGGUACAUGAGGAUCACCCAUGUCUAUGGGCAA			492	454
GGUACUCAAAGAGUACCAAUAUGAACAUGAGGAUCACCCAUGUAGGAUAUGCUACUCAAAGAGUAGCAGAAGGACAUGUGUCUA			16.7	75.5
AAGGUACAUGAGGAUCACCCAUGUGGGUCGGUCGCAGGAUAUCGCCGUUGGCCCUGGCGGCGAGAAGGGUGCCGAA	375	61.1		
UUUGUUUAUGUGAGGAUAUACUGUUUGUAUUGAUUGUAGAAGGUACAUGAGGAUCACCCAUGUUUUGUAUUUAU			18.8	19.4
UGCAUGGUAGGAUAUACGGAACAUUAGGGUUUGUUAUGUGGACAUGAGGAUCACCCAUGUAGAAGGGCCGUGCU			45.9	72.3
CCUCCGUAUGAGGAUAUCGUCCAGGAAACUGGACGAGAAGGCAUGACAUGAGGAUCACCCAUGUUAACGUGAUG			19.8	52.1
GGAUGACAAAGUCAUCCUAAACGAACAUGAGGAUCACCCAUGUAGGAUAUGCAACUCAAAGAGUUGCAGAAGGACAUGUGCCUU			37.2	230
UGGUACAUGGGAGGAUAUCCUCAAGAGACAUGAGGAUCACCCAUGUAUUAUAAGCCUAAUGGCAUGGAGAAGGCCCAUGUACCU	467	49		
CUUUUGUGAGGAUAUCAGUAGUAAAUAAAUUAAAUUACUACUGAGAAGGCACAUGAGGAUCACCCAUGUUCCUC			38.3	249
AGUAAUUACGAAGGAUAUGCGCUCCUCGGGCUCGCAGAAGGUCGUACAUGAGGAUCACCCAUGUGUGAUCGCUCAUAGCCGCAA			93.2	41.4
GAAGCAUGCAAUAACAUGAGGAUCACCCAUGUGAAAACACGUGAGGAUAUUGAUCUGAAGAAGAUCGAGAAGGCACCGUGCUAA	13.4	9.92		
CUCCGACAUGUAGGAUAUGCGUGGCGAAGCUAUGCAGAAGGACAUGAGGAUCACCCAUGUCUUUCCGUCUGCGUACAGACGGAG			17.4	57.3
GCAAACACAUGAGGAUCACCCAUGUGGAAAGAGCAAUUAGGCUAGGAUAUUCAUGUCGUUUGCAAGAAGAAGGAGCCAUAGUGG	560	157		
CAGGUGUUAGGAUAUCGGAGAUCGAGACCGACGGGAUGAGCCGAGAAGGAACAUGAGGAUCACCCAUGUAGGUG			575	247
